Measurements taken from ChEMBL document CHEMBL4308919, “Discovery of TD-0212, an Orally Active Dual Pharmacology AT1 Antagonist and Neprilysin Inhibitor (ARNI)” (ACS Med Chem Lett, 2019).

Columns and labels:
Rattus norvegicus [1] = test: Induction of angioedema in normotensive rat assessed as increase in tracheal plasma extravasation by measuring Evans blue dye leakage into peritracheal tissue at 0.3 to 3 mg/kg, po; assay type: organism-based; conditions: in vivo
How it was run: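 Rat tracheal plasma extravasation model adapted from Sulpizio et al., used as a surrogate for upper-airway angioedema. Normotensive rats are dosed orally. Read-out is Evans Blue dye leakage into peritracheal tissue, compared with vehicle.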

Rattus norvegicus [2] = test: In vivo inhibition of NEP in Sprague-Dawley rat assessed as potentiation of ANP-induced elevation of urinary cGMP level at 3 mg/kg, iv treated for 5 mins at 15 mins post 2 doses of angiotensin-2 treatment at 15 minutes apart followed by ANP treatment measured up to 60 mins by EIA relative to control; assay type: functional
How it was run: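 Rat pharmacodynamic assay with intravenous dosing to exclude oral absorption. AT1 antagonism is read in the same animal as inhibition of the angiotensin-II-evoked pressor response. NEP inhibition is read as potentiation of ANP-induced elevation of urinary cGMP output, relative to vehicle.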

Rattus norvegicus [3] = test: Antihypertensive activity in DOCA salt-induced CD-1 rat model of hypertension assessed as reduction in blood pressure administered via oral gavage in ascending cumulative doses […] measured up to 24 hrs by telemetry method; assay type: functional
How it was run: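 Conscious DOCA-salt hypertensive rats, a low-renin model, dosed orally. Reduction in blood pressure is followed over time. ED10 is the dose giving an average 10% reduction in the 24 h average MAP.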

[4] = target: Angiotensin-converting enzyme (Homo sapiens, UniProt P12821); test: Inhibition of recombinant human ACE using Mca-BK2 as substrate preincubated for 10 mins followed by fluorogenic substrate addition and measured after 20 mins by fluorescence assay
Rattus norvegicus [5] = test: Antihypertensive activity in spontaneously hypertensive rat assessed as reduction in mean arterial pressure administered via oral gavage in […] measured up to 24 hrs by telemetry method; assay type: functional
How it was run: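 Conscious spontaneously hypertensive rats, dosed orally. Blood pressure is monitored by telemetry for 24 h after each dose. Sequential escalating doses of 3, 10, 30 and 100 mg/kg are given at 24 h intervals. Efficacy is the peak percent fall in MAP from baseline. Duration is the vehicle-adjusted % change in AUC over 24 h. Statistics: two-way ANOVA with Bonferroni post hoc.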

[6] = target: T1, Type-1 angiotensin II receptor (Homo sapiens, UniProt P30556); test: Displacement of Europium-labeled angiotensin-2 from human AT1 receptor expressed in CHOK1 cell membranes after 120 mins by DELFIA
T1 sequence (P30556 whole entry): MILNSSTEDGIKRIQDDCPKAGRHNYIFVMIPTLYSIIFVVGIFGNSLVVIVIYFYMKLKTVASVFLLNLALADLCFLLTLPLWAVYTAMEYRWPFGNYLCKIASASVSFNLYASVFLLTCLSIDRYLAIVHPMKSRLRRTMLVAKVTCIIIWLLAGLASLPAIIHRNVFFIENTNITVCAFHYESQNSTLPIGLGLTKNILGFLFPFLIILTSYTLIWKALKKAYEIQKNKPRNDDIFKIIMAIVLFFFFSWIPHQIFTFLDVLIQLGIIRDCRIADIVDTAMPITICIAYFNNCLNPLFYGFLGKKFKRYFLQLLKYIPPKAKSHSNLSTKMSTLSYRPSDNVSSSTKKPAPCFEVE

Neprilysin = Neprilysin (Homo sapiens, UniProt P08473); test: Inhibition of NEP (unknown origin) preincubated for 10 mins followed by fluorogenic substrate addition and measured after 20 mins by fluorescence assay
Rattus norvegicus [7] = test: Antihypertensive activity in spontaneously hypertensive rat assessed as reduction in mean arterial pressure administered via oral gavage in ascending cumulative doses […] measured up to 24 hrs in presence of NEP inhibitor candoxatril by telemetry method; assay type: functional

Angiotensin-converting enzyme, sequence (P12821 whole entry): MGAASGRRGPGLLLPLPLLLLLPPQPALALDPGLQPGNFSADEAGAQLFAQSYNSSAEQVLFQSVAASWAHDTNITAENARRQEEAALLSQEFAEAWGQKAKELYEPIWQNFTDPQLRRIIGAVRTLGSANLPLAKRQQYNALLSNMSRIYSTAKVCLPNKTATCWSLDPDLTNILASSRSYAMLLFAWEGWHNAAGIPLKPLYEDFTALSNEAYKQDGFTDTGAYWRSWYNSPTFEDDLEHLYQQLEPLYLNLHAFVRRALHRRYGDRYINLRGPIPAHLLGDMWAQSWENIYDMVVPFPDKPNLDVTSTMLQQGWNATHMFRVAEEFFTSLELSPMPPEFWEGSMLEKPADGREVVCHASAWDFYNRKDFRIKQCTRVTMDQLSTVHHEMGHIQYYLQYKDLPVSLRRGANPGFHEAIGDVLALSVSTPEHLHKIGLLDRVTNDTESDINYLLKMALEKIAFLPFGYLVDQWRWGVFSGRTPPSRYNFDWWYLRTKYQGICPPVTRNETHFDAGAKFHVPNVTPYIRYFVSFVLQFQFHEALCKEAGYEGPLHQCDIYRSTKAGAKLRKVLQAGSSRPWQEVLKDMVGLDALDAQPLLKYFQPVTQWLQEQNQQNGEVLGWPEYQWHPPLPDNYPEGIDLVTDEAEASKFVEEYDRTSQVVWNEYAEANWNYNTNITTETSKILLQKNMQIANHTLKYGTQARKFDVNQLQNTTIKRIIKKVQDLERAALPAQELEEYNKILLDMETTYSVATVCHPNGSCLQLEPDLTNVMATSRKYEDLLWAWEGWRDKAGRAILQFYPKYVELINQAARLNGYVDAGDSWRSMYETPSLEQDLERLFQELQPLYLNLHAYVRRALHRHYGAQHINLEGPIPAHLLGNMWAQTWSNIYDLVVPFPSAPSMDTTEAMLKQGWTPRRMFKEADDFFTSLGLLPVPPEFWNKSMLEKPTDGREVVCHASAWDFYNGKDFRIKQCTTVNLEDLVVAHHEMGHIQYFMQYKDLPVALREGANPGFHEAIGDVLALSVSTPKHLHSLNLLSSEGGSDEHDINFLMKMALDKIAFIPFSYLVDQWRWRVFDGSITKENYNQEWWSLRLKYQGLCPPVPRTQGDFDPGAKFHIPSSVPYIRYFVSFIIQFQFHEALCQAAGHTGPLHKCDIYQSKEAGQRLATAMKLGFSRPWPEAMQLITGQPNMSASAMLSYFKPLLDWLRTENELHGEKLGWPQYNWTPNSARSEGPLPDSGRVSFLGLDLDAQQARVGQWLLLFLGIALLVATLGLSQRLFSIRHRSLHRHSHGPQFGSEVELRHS
Neprilysin, sequence (P08473 whole entry): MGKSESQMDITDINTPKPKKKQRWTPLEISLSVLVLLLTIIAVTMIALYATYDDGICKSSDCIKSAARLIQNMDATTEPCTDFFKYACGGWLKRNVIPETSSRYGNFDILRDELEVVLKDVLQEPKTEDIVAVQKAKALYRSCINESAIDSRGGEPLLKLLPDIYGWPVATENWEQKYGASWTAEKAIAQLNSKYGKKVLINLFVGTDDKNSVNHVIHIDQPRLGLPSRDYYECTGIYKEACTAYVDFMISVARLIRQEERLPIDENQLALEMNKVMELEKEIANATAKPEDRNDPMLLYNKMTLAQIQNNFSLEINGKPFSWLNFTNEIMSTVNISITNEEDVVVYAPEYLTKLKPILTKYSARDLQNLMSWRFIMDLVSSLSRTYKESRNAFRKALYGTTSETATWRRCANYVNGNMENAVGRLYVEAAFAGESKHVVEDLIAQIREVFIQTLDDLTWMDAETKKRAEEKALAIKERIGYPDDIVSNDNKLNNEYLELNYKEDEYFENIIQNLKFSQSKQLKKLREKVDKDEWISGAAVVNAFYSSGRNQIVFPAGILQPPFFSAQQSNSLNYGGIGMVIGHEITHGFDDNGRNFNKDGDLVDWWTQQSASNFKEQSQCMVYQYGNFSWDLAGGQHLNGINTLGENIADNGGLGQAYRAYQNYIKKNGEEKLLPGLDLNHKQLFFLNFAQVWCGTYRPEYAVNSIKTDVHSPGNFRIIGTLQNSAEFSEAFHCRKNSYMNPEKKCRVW

IC50 [4] [nM] | Ki [6] [nM] | IC50 (Neprilysin) [nM] | Compound | Activity (Rattus norvegicus [1]) | fold change (FC) (Rattus norvegicus [2]) | ED10 (Rattus norvegicus [3]) [mg/kg] | Activity (Rattus norvegicus [5]) | ED10 (Rattus norvegicus [5]) [mg/kg] | ED10 (Rattus norvegicus [7]) [mg/kg]
0.1 | > 10000 | 0.2 | O=C(N[C@H]1CCS[C@H]2CCC[C@@H](C(=O)O)N2C1=O)[C@@H](S)Cc1ccccc1 [OMAPATRILAT] | Non-Toxic | 5.3 | 66 | Dose-dependent effect | 15 | –
– | – | – | CCCCC(=O)N(Cc1ccc(-c2ccccc2-c2nnn[nH]2)cc1)[C@H](C(=O)O)C(C)C | – | – | – | Dose-dependent effect | 17 | 15
